Measurements published in ChEMBL document CHEMBL4190249, “Antiproliferative and apoptotic activities of sequence-specific histone acetyltransferase inhibitors” (Eur J Med Chem, 2017).
The source made the active and inactive calls. The rule behind the calls is not given here.

Tests used:
[1] = system: SW-620; assay: Antiproliferative activity against human SW620 cells harboring p53 mutant assessed as cell viability at 10 uM after 96 hrs by WST8 assay relative to control; type: functional; details: SW-620, 96 h, read-out: Activity
How it was run: (§1)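 Cells seeded at 5×10^3 per well and grown 24 h at 37°C, 5% CO2. A549 medium was DMEM with 10% FBS and 2 mM L-glutamine. SW620 medium had 10% FBS and 1% penicillin/streptomycin. Medium was then replaced with conjugate at 0.1, 1, 5 or 10 μM for 96 h. WST-8 reagent was added and absorbance read at 450 nm. Results are mean ± SD.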

[2] = system: dsDNA; assay: Binding affinity to 5'-ACTTATTCCATATAGA-3'/3'-TGAATAAGGTATATCT-5' dsDNA (unknown origin) assessed as change in melting temperature at 2.5 uM by spectrophotometric method; type: nucleic-acid assay
[3] = system: dsDNA; assay: Binding affinity to 5'-ACTTATCCACTATAGA-3'/3'-TGAATAGGTGATATCT-5' dsDNA (unknown origin) assessed as change in melting temperature at 2.5 uM by spectrophotometric method; type: nucleic-acid assay
[4] = biological target: Histone acetyltransferase p300 (Homo sapiens, UniProt Q09472); assay: Inhibition of p300 (unknown origin) using H3 peptide and acetyl-coA as substrate by fluorometric assay
Histone acetyltransferase p300, sequence (Q09472 whole entry, the tested form may be a part): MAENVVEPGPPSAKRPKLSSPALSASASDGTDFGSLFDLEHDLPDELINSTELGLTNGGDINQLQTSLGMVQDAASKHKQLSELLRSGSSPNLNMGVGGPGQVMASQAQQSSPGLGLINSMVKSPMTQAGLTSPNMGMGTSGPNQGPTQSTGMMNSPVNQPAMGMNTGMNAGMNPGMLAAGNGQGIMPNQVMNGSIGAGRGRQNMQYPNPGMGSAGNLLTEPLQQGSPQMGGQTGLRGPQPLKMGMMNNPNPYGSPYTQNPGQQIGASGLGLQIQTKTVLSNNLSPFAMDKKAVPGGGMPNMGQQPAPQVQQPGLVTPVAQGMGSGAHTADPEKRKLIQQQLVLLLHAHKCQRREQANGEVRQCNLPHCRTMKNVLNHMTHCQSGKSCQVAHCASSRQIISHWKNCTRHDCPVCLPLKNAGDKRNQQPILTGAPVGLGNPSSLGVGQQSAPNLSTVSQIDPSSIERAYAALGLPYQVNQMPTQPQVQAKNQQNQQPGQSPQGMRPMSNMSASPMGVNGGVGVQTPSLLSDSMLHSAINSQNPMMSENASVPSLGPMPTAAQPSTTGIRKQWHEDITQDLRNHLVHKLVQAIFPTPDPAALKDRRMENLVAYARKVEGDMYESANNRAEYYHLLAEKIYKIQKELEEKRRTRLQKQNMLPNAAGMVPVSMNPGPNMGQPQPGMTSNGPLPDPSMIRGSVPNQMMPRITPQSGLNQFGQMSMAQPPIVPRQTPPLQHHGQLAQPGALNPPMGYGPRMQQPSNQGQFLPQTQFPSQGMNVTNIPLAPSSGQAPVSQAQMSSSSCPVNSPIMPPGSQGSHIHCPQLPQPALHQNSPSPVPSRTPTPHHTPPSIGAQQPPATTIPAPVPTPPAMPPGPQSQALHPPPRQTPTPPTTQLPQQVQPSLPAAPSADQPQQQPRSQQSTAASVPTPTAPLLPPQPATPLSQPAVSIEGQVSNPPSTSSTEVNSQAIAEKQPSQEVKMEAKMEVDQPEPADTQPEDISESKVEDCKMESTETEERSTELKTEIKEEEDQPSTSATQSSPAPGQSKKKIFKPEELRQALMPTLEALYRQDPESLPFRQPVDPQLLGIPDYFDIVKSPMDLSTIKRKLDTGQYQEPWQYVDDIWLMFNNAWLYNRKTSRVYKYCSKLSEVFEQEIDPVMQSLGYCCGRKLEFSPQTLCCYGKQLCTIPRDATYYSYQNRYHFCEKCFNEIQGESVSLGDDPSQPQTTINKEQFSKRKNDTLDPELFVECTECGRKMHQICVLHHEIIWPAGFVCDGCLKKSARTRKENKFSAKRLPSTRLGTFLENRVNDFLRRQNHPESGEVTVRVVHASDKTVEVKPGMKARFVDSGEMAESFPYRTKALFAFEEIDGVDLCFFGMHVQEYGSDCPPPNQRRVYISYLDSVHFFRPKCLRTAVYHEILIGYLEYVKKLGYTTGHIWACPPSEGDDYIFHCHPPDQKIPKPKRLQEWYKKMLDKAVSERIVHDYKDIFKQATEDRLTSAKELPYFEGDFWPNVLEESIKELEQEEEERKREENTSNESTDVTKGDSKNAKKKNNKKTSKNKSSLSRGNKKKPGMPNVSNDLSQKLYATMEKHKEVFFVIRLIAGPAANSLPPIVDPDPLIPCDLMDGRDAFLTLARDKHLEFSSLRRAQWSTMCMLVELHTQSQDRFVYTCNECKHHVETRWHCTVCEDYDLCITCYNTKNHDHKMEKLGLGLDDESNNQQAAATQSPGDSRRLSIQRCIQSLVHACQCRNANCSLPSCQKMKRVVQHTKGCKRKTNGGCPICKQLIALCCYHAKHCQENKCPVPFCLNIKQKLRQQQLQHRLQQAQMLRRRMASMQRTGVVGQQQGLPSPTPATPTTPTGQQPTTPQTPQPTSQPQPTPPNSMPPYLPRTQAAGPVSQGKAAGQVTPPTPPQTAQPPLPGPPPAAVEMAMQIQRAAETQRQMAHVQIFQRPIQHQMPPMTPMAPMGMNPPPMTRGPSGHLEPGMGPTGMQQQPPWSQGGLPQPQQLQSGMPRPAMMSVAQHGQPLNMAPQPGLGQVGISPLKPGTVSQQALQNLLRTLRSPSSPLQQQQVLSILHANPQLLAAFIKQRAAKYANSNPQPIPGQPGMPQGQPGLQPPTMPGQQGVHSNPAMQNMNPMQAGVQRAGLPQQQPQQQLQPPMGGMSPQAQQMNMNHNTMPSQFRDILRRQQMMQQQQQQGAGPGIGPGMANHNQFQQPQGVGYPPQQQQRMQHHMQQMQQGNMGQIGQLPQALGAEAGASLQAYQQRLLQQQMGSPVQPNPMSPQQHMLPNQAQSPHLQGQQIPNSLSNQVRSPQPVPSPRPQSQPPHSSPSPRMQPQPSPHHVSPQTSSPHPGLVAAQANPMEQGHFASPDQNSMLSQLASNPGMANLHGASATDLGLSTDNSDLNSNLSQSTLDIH
How it was run: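 Fluorometric HAT kit assay with recombinant p300 core domain as enzyme and acetyl-CoA plus H3 histone peptide as substrates. Effectors were tested at 1 and 5 μM. HeLa nuclear extract served as positive control, and 0.5% DMSO was set as 100% activity.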

[5] = system: A549; assay: Antiproliferative activity against human A549 cells after 96 hrs by WST8 assay; type: functional, cell-based; how it was run: as §1
[6] = biological target: Cellular tumor antigen p53 (Homo sapiens) (UniProt P04637); assay: Activation of p53 in human A549 cells assessed as upregulation of SPATA18 gene expression at 2 uM after 48 hrs by microarray analysis relative to control; type: cell-based
Cellular tumor antigen p53 (Homo sapiens), sequence (P04637 whole entry, looked up): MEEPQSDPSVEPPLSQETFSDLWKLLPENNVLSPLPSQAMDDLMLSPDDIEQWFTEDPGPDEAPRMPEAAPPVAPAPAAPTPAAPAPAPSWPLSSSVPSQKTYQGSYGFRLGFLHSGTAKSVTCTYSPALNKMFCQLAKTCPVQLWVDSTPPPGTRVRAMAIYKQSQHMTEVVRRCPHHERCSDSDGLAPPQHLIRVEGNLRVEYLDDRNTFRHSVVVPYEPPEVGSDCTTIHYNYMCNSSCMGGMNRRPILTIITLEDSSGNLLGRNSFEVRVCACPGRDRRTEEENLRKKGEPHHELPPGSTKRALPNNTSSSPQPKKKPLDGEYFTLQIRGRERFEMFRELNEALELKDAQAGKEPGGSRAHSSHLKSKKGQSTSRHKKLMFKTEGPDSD
How it was run: (§2)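 A549 cells plated at 2×10^5 cells/well, treated 48 h at 2 μM, with DMSO vehicle as control. Whole-genome transcriptional profiling followed the manufacturer's protocol. Total RNA integrity was checked by Bioanalyzer before arraying.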

[7] = biological target: Cellular tumor antigen p53 (Homo sapiens) (UniProt P04637); assay: Activation of p53 in human A549 cells assessed as upregulation of EDA2R gene expression at 2 uM after 48 hrs by microarray analysis relative to control; type: cell-based; how it was run: as §2
[8] = system: A549; assay: Upregulation of ABCA12 gene expression in human A549 cells at 2 uM after 48 hrs by microarray analysis relative to control; type: functional; how it was run: as §2
[9] = biological target: Cellular tumor antigen p53 (Homo sapiens) (UniProt P04637); assay: Activation of p53 in human A549 cells assessed as upregulation of BTG2 gene expression at 2 uM after 48 hrs by microarray analysis relative to control; type: cell-based; how it was run: as §2
[10] = system: A549; assay: Upregulation of MIR3189 gene expression in human A549 cells at 2 uM after 48 hrs by microarray analysis relative to control; type: functional; how it was run: as §2
[11] = system: A549; assay: Upregulation of CDKN1A gene expression in human A549 cells at 2 uM after 48 hrs by microarray analysis relative to control; type: functional; how it was run: as §2
[12] = system: A549; assay: Upregulation of SULF2 gene expression in human A549 cells at 2 uM after 48 hrs by microarray analysis relative to control; type: functional; how it was run: as §2
[13] = system: A549; assay: Upregulation of WDR63 gene expression in human A549 cells at 2 uM after 48 hrs by microarray analysis relative to control; type: functional; how it was run: as §2
[14] = biological target: Cellular tumor antigen p53 (Homo sapiens) (UniProt P04637); assay: Activation of p53 in human A549 cells assessed as upregulation of FDXR gene expression at 2 uM after 48 hrs by microarray analysis relative to control; type: cell-based; how it was run: as §2
[15] = biological target: Cellular tumor antigen p53 (Homo sapiens) (UniProt P04637); assay: Activation of p53 in human A549 cells assessed as upregulation of MDM2 gene expression at 2 uM after 48 hrs by microarray analysis relative to control; type: cell-based; how it was run: as §2
[16] = system: A549; assay: Upregulation of UIMC1 gene expression in human A549 cells at 2 uM after 48 hrs by microarray analysis relative to control; type: functional; how it was run: as §2
[17] = system: A549; assay: Upregulation of MIR4713 gene expression in human A549 cells at 2 uM after 48 hrs by microarray analysis relative to control; type: functional; how it was run: as §2
[18] = biological target: Cellular tumor antigen p53 (Homo sapiens) (UniProt P04637); assay: Activation of p53 in human A549 cells assessed as upregulation of SESN1 gene expression at 2 uM after 48 hrs by microarray analysis relative to control; type: cell-based; how it was run: as §2
[19] = system: A549; assay: Upregulation of SCARNA7 gene expression in human A549 cells at 2 uM after 48 hrs by microarray analysis relative to control; type: functional; how it was run: as §2
[20] = system: A549; assay: Upregulation of MIR3685 gene expression in human A549 cells at 2 uM after 48 hrs by microarray analysis relative to control; type: functional; how it was run: as §2
[21] = biological target: Cellular tumor antigen p53 (Homo sapiens) (UniProt P04637); assay: Activation of p53 in human A549 cells assessed as upregulation of CYFIP2 gene expression at 2 uM after 48 hrs by microarray analysis relative to control; type: cell-based; how it was run: as §2
[22] = system: A549; assay: Upregulation of POLH gene expression in human A549 cells at 2 uM after 48 hrs by microarray analysis relative to control; type: functional; how it was run: as §2
[23] = biological target: Cellular tumor antigen p53 (Homo sapiens) (UniProt P04637); assay: Activation of p53 in human A549 cells assessed as upregulation of TP53INP1 gene expression at 2 uM after 48 hrs by microarray analysis relative to control; type: cell-based; how it was run: as §2
[24] = biological target: Cellular tumor antigen p53 (Homo sapiens) (UniProt P04637); assay: Activation of p53 in human A549 cells assessed as upregulation of CD70 gene expression at 2 uM after 48 hrs by microarray analysis relative to control; type: cell-based; how it was run: as §2
[25] = biological target: Cellular tumor antigen p53 (Homo sapiens) (UniProt P04637); assay: Activation of p53 in human A549 cells assessed as upregulation of FAS gene expression at 2 uM after 48 hrs by microarray analysis relative to control; type: cell-based; how it was run: as §2
[26] = system: A549; assay: Upregulation of GDF15 gene expression in human A549 cells at 2 uM after 48 hrs by microarray analysis relative to control; type: functional; how it was run: as §2
[27] = system: A549; assay: Upregulation of GAS6-AS1 gene expression in human A549 cells at 2 uM after 48 hrs by microarray analysis relative to control; type: functional; how it was run: as §2
[28] = system: A549; assay: Upregulation of ANKRD1 gene expression in human A549 cells at 2 uM after 48 hrs by microarray analysis relative to control; type: functional; how it was run: as §2
[29] = biological target: Cellular tumor antigen p53 (Homo sapiens) (UniProt P04637); assay: Activation of p53 in human A549 cells assessed as upregulation of DDB2 gene expression at 2 uM after 48 hrs by microarray analysis relative to control; type: cell-based; how it was run: as §2
[30] = system: A549; assay: Upregulation of NEFL gene expression in human A549 cells at 2 uM after 48 hrs by microarray analysis relative to control; type: functional; how it was run: as §2
[31] = system: A549; assay: Downregulation of SNORA9 gene expression in human A549 cells at 2 uM after 48 hrs by microarray analysis relative to control; type: functional; how it was run: as §2
[32] = system: A549; assay: Downregulation of ALDH1L2 gene expression in human A549 cells at 2 uM after 48 hrs by microarray analysis relative to control; type: functional; how it was run: as §2
[33] = biological target: Cellular tumor antigen p53 (Homo sapiens) (UniProt P04637); assay: Activation of p53 in human A549 cells assessed as downregulation of CARS gene expression at 2 uM after 48 hrs by microarray analysis relative to control; type: cell-based; how it was run: as §2
[34] = system: A549; assay: Downregulation of ASNS gene expression in human A549 cells at 2 uM after 48 hrs by microarray analysis relative to control; type: functional; how it was run: as §2
[35] = system: A549; assay: Downregulation of TAS2R30 gene expression in human A549 cells at 2 uM after 48 hrs by microarray analysis relative to control; type: functional; how it was run: as §2
[36] = biological target: Cellular tumor antigen p53 (Homo sapiens) (UniProt P04637); assay: Activation of p53 in human A549 cells assessed as downregulation of STC2 gene expression at 2 uM after 48 hrs by microarray analysis relative to control; type: cell-based; how it was run: as §2
[37] = system: A549; assay: Downregulation of ULBP1 gene expression in human A549 cells at 2 uM after 48 hrs by microarray analysis relative to control; type: functional; how it was run: as §2
[38] = system: A549; assay: Downregulation of GUSBP3 gene expression in human A549 cells at 2 uM after 48 hrs by microarray analysis relative to control; type: functional; how it was run: as §2
[39] = biological target: Cellular tumor antigen p53 (Homo sapiens) (UniProt P04637); assay: Activation of p53 in human A549 cells assessed as downregulation of CHAC1 gene expression at 2 uM after 48 hrs by microarray analysis relative to control; type: cell-based; how it was run: as §2
[40] = system: A549; assay: Induction of apoptosis in human A549 cells at 2 uM after 48 hrs by Annexin V-FITC/ethidium homodimer-3/Hoechst 33342 staining based fluorescence microscopic method; type: functional, cell-based
How it was run: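 A549 cells seeded in chamber slides at 2×10^4 cells/well and exposed to 2 μM for 48 h; vehicle control 0.1% DMSO. Cells were washed in binding buffer and stained with FITC-annexin V (apoptotic), ethidium homodimer III (necrotic) and Hoechst 33342 (all nuclei), then imaged by confocal fluorescence microscopy.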

[41] = system: MV4-11; assay: Antiproliferative activity against human MV4-11 cells harboring wild type p53 after 96 hrs by WST8 assay; type: functional, cell-based; details: MV4-11, 96 h
[42] = system: MDA-MB-231; assay: Antiproliferative activity against human MDA-MB-231 cells harboring p53 mutant assessed as cell viability at 10 uM after 96 hrs by WST8 assay relative to control; type: functional; details: MDA-MB-231, 96 h, read-out: Activity

`CC1=NN(c2ccc(C(=O)NCCOCCOCC(=O)NCCC(=O)Nc3cc(C(=O)Nc4cn(C)c(C(=O)Nc5cn(C)c(C(=O)Nc6cc(C(=O)NCCCC(=O)Nc7cc(C(=O)Nc8cc(C(=O)Nc9cc(C(=O)Nc%10cc(C(=O)NCCCN(C)C)n(C)c%10)n(C)c9)n(C)c8)n(C)c7)n(C)c6)n5)n4)n(C)c3)cc2)C(=O)/C1=C/c1ccc(-c2cc(C)c(C)cc2[N+](=O)[O-])o1` was tested, and the viability at 10 µM [1] was 78.4%, the ΔTm [2] was 18.1 °C and the ΔTm [3] was 11.5 °C. For the same molecule, the IC50 [4] was 3900 to 4200 nM, the Activity [5] was “Dose-dependent effect” and the IC50 ([5]; A549, 96 h) was 1800 nM. The fold change (FC) [6] was 2.98, the fold change (FC) [7] was 2.53 and the “fold change (FC)” value [8] was 2.42. The fold change (FC) [9] was 2.35, the “fold change (FC)” value [10] was 2.32 and the “fold change (FC)” value [11] was 2.28. For the same molecule, the “fold change (FC)” value [12] was 2.13, the “fold change (FC)” value [13] was 2.03 and the fold change (FC) [14] was 2. For the same molecule, the fold change (FC) [15] was 1.97, the “fold change (FC)” value [16] was 1.94 and the “fold change (FC)” value [17] was 1.94. The fold change (FC) [18] was 1.91, the “fold change (FC)” value [19] was 1.89 and the “fold change (FC)” value [20] was 1.89. The fold change (FC) [21] was 1.88, the “fold change (FC)” value [22] was 1.88 and the fold change (FC) [23] was 1.85. For the same molecule, the fold change (FC) [24] was 1.83, the fold change (FC) [25] was 1.83 and the “fold change (FC)” value [26] was 1.81. For the same molecule, the “fold change (FC)” value [27] was 1.81, the “fold change (FC)” value [28] was 1.81 and the fold change (FC) [29] was 1.8. The “fold change (FC)” value [30] was 1.8, the “fold change (FC)” value [31] was 1.81 and the “fold change (FC)” value [32] was 1.86. For the same molecule, the fold change (FC) [33] was 1.9, the “fold change (FC)” value [34] was 2.01 and the “fold change (FC)” value [35] was 2.01. For the same molecule, the fold change (FC) [36] was 2.34, the “fold change (FC)” value [37] was 2.34 and the “fold change (FC)” value [38] was 2.63. For the same molecule, the fold change (FC) [39] was 3.64, the Activity [40] was “Active” and the IC50 [41] was 2600 nM. For the same molecule, the viability at 10 µM [42] was 69.3%.
